Test results reported in ChEMBL document CHEMBL4689842, “EUbOPEN Chemogenomics Library wave 1” (2021).

Test system: Fibroblast
Test: Multiplex assay against human fibroblast
Format: toxicity, cell-based
Method in brief: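 Live cells were stained at seeding with Hoechst33342, BioTracker Green Microtubule Cytoskeleton Dye, MitoTracker Red and Annexin V Alexa Fluor 680, then imaged on a CQ1 microscope at 37°C and 5% CO2 after compound addition. CellPathfinder machine-learning gating split cells into Hoechst high-intensity objects or normal cells. Normal cells were split into healthy, pyknosed or fragmented nuclei, and pyknosed cells into mitotic or apoptotic. Tubulin, mitochondrial-mass and membrane-permeability phenotypes are per cents of healthy-nucleus cells.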

[1] = 12 h, 1 µM, compound concentration 1 uM, replicate 1
[2] = 12 h, 1 µM, compound concentration 1 uM, replicate 2
[3] = 12 h, 10 µM, compound concentration 10 uM, replicate 1
[4] = 12 h, 10 µM, compound concentration 10 uM, replicate 2
[5] = 24 h, 1 µM, compound concentration 1 uM, replicate 1
[6] = 24 h, 1 µM, compound concentration 1 uM, replicate 2
[7] = 24 h, 10 µM, compound concentration 10 uM, replicate 1
[8] = 24 h, 10 µM, compound concentration 10 uM, replicate 2
[9] = 48 h, 1 µM, compound concentration 1 uM, replicate 1
[10] = 48 h, 1 µM, compound concentration 1 uM, replicate 2
[11] = 48 h, 10 µM, compound concentration 10 uM, replicate 1
[12] = 48 h, 10 µM, compound concentration 10 uM, replicate 2

## CCc1cccc(CC)c1NC(=O)c1nn(C)c2c1CCc1cnc(Nc3ccc(C(=O)NC4CCN(C)CC4)cc3OC(F)(F)F)nc1-2
[1]
  Population Apoptotic (%): 62%
  Population Fragmented Nuclei (%): 22%
  Population Healthy Nuclei (%): 38%
  Population Hoechst High Intensity Objects (%): 7%
  Population Membrane Permeable-Phenotype (%): 24%
  Population Mitochondria Different-Phenotype (%): 7%
  Population Mitotic Cells (%): 37%
  Population Normal (%): 92%
  Population Pyknosed Nuclei (%): 39%
  Population Tubulin-Different-Phenotype (%): 47%
  Total Cell Count: 160
[2]
  Population Apoptotic (%): 40%
  Population Fragmented Nuclei (%): 1%
  Population Healthy Nuclei (%): 83%
  Population Hoechst High Intensity Objects (%): 13%
  Population Membrane Permeable-Phenotype (%): 5%
  Population Mitochondria Different-Phenotype (%): 14%
  Population Mitotic Cells (%): 60%
  Population Normal (%): 86%
  Population Pyknosed Nuclei (%): 15%
  Population Tubulin-Different-Phenotype (%): 18%
  Total Cell Count: 51
[3]
  Population Apoptotic (%): 61%
  Population Fragmented Nuclei (%): 24%
  Population Healthy Nuclei (%): 51%
  Population Hoechst High Intensity Objects (%): 21%
  Population Membrane Permeable-Phenotype (%): 8%
  Population Mitochondria Different-Phenotype (%): 26%
  Population Mitotic Cells (%): 38%
  Population Normal (%): 78%
  Population Pyknosed Nuclei (%): 23%
  Population Tubulin-Different-Phenotype (%): 60%
  Total Cell Count: 139
[4]
  Population Apoptotic (%): 46%
  Population Fragmented Nuclei (%): 12%
  Population Healthy Nuclei (%): 70%
  Population Hoechst High Intensity Objects (%): 5%
  Population Membrane Permeable-Phenotype (%): 15%
  Population Mitochondria Different-Phenotype (%): 98%
  Population Mitotic Cells (%): 53%
  Population Normal (%): 94%
  Population Pyknosed Nuclei (%): 17%
  Population Tubulin-Different-Phenotype (%): 86%
  Total Cell Count: 75
[5]
  Population Apoptotic (%): 48%
  Population Fragmented Nuclei (%): 23%
  Population Healthy Nuclei (%): 40%
  Population Hoechst High Intensity Objects (%): 11%
  Population Membrane Permeable-Phenotype (%): 23%
  Population Mitochondria Different-Phenotype (%): 5%
  Population Mitotic Cells (%): 52%
  Population Normal (%): 88%
  Population Pyknosed Nuclei (%): 35%
  Population Tubulin-Different-Phenotype (%): 53%
  Total Cell Count: 157
[6]
  Population Apoptotic (%): 37%
  Population Fragmented Nuclei (%): 7%
  Population Healthy Nuclei (%): 81%
  Population Hoechst High Intensity Objects (%): 10%
  Population Membrane Permeable-Phenotype (%): 5%
  Population Mitochondria Different-Phenotype (%): 12%
  Population Mitotic Cells (%): 62%
  Population Normal (%): 89%
  Population Pyknosed Nuclei (%): 11%
  Population Tubulin-Different-Phenotype (%): 19%
  Total Cell Count: 53
[7]
  Population Apoptotic (%): 62%
  Population Fragmented Nuclei (%): 25%
  Population Healthy Nuclei (%): 49%
  Population Hoechst High Intensity Objects (%): 30%
  Population Membrane Permeable-Phenotype (%): 16%
  Population Mitochondria Different-Phenotype (%): 40%
  Population Mitotic Cells (%): 37%
  Population Normal (%): 69%
  Population Pyknosed Nuclei (%): 25%
  Population Tubulin-Different-Phenotype (%): 50%
  Total Cell Count: 161
[8]
  Population Apoptotic (%): 50%
  Population Fragmented Nuclei (%): 15%
  Population Healthy Nuclei (%): 63%
  Population Hoechst High Intensity Objects (%): 2%
  Population Membrane Permeable-Phenotype (%): 26%
  Population Mitochondria Different-Phenotype (%): 91%
  Population Mitotic Cells (%): 50%
  Population Normal (%): 97%
  Population Pyknosed Nuclei (%): 20%
  Population Tubulin-Different-Phenotype (%): 73%
  Total Cell Count: 77
[9]
  Population Apoptotic (%): 67%
  Population Fragmented Nuclei (%): 31%
  Population Healthy Nuclei (%): 45%
  Population Hoechst High Intensity Objects (%): 15%
  Population Membrane Permeable-Phenotype (%): 16%
  Population Mitochondria Different-Phenotype (%): 7%
  Population Mitotic Cells (%): 32%
  Population Normal (%): 84%
  Population Pyknosed Nuclei (%): 23%
  Population Tubulin-Different-Phenotype (%): 40%
  Total Cell Count: 141
[10]
  Population Apoptotic (%): 20%
  Population Fragmented Nuclei (%): 38%
  Population Healthy Nuclei (%): 55%
  Population Hoechst High Intensity Objects (%): 11%
  Population Membrane Permeable-Phenotype (%): 10%
  Population Mitochondria Different-Phenotype (%): 4%
  Population Mitotic Cells (%): 80%
  Population Normal (%): 88%
  Population Pyknosed Nuclei (%): 5%
  Population Tubulin-Different-Phenotype (%): 42%
  Total Cell Count: 102
[11]
  Population Apoptotic (%): 70%
  Population Fragmented Nuclei (%): 31%
  Population Healthy Nuclei (%): 50%
  Population Hoechst High Intensity Objects (%): 38%
  Population Membrane Permeable-Phenotype (%): 16%
  Population Mitochondria Different-Phenotype (%): 15%
  Population Mitotic Cells (%): 30%
  Population Normal (%): 61%
  Population Pyknosed Nuclei (%): 18%
  Population Tubulin-Different-Phenotype (%): 47%
  Total Cell Count: 172
[12]
  Population Apoptotic (%): 25%
  Population Fragmented Nuclei (%): 29%
  Population Healthy Nuclei (%): 67%
  Population Hoechst High Intensity Objects (%): 15%
  Population Membrane Permeable-Phenotype (%): 30%
  Population Mitochondria Different-Phenotype (%): 10%
  Population Mitotic Cells (%): 75%
  Population Normal (%): 84%
  Population Pyknosed Nuclei (%): 2%
  Population Tubulin-Different-Phenotype (%): 43%
  Total Cell Count: 158
